Data reported in ChEMBL document CHEMBL4680156, “Discovery of novel pyrido-pyrrolidine hybrid compounds as alpha-glucosidase inhibitors and alternative agent for control of type 1 diabetes” (Eur J Med Chem, 2020).
Calls of active or inactive are those of the source. The rule behind the calls is not given here.

How the values were obtained:
[1] = Toxicity in STZ-treated diabetic Sprague-Dawley rat model assessed as decrease in body weight at 60 mg/kg, po administered once daily for 28 days; assay type: organism-based; conditions: in vivo, 672 h, time 28 day
Procedure, shortened: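 Male Sprague-Dawley rats (250–320 g, 8–10 weeks) were made diabetic with a single STZ dose (70 mg/kg ip in 0.1 mmol/L citrate buffer, pH 4.5). Random glucose above 125 mg/dl defined diabetes. Dosing was 60 mg/kg in 0.5% saline by gastric gavage once daily for 4 weeks, n=6 per group, with vehicle controls. Body weight was recorded before and after treatment; mean ± SD, 2-way ANOVA.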

[2] = Octanol/aqueous buffer distribution coefficient, log D of compound after 1 hr by HPLC-UV analysis; assay type: physicochemical
Procedure, shortened: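 Compound was added to octanol and vortexed, then buffer was added. The mixture was shaken 1 h at room temperature, allowed to equilibrate 20 min and centrifuged at 4000 g for 30 min. Octanol and buffer layers were each quantified by HPLC-UV.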

Saccharomyces cerevisiae [3] = assay: Binding affinity to Saccharomyces cerevisiae alpha-glucosidase assessed as decrease in fluorescence intensity at 6.25 to 25 ng/ml after 30 mins by spectrofluorometric method; conditions: dose 6.25-25 ng/ml
Procedure, shortened: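 Yeast α-glucosidase (1.5 U) was pretreated with compound at 6.25 and 25 ng/ml for 30 min at 37 °C. Intrinsic Trp fluorescence was excited at 295 nm and the emission (peak 330 nm) recorded at 298 K. Quenching was scored against free enzyme.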

Cytochrome P450 = Cytochrome P450 (Homo sapiens, UniProt P04798+P05177+P05181+P08684+P10632+P10635+P11509+P11712+P13584+P20813+P20815+P20853+P24462+P24903+P33260+P33261+P51589+P78329+P98187+Q02928+Q08477+Q16678+Q16696+Q5TCH4+Q6VVX0+Q7Z449+Q8TAV3+Q96SQ9+Q9HB55); assay: Stability in human liver microsomes assessed as CYP450-mediated drug degradation by measuring proportion of compound metabolised at 1 uM up to 60 mins in presence of NADPH by LC-MS/MS analysis; assay type: ADME; conditions: read-out: Drug degradation
Procedure, shortened: (§1)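 Liver microsomes (1.0 mg protein/mL) were incubated with compound at 1 μM; reactions were started with 1 mM NADPH. No-NADPH incubations (0 and 60 min) served as stability controls. Reactions were stopped at 0, 5, 15, 30 and 60 min with ice-cold acetonitrile containing internal standard, then centrifuged. Parent loss was tracked by LC-MS/MS.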

BRIN-BD11 = assay: Induction of rat BRIN-BD11 cell proliferation at 1 uM after 24 hrs by MTT assay; assay type: functional
Procedure, shortened: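 BRIN-BD11 rat β-cells were seeded at 10^4 cells/well in RPMI and left overnight. They were exposed 24 h to compound at 100, 30, 10, 3, 1, 0.3 and 0.1 μM. MTT (5 mg/ml stock) was added for 90 min at 37 °C, formazan dissolved in DMSO, and absorbance read at 560 nm.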

[4] = Intrinsic clearance in mouse liver microsomes at 1 uM up to 60 mins in presence of NADPH by LC-MS/MS analysis; assay type: ADME, Microsome; conditions: 1 h; procedure, shortened: as §1
[5] = Half life in mouse liver microsomes at 1 uM up to 60 mins in presence of NADPH by LC-MS/MS analysis; assay type: ADME, Microsome; procedure, shortened: as §1
[6] = Competitive inhibition of Saccharomyces cerevisiae alpha-glucosidase using PNPG as substrate incubated for 10 mins by Lineweaver-Burk plot analysis
Procedure, shortened: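 Yeast α-glucosidase kinetics used pNPG at 1, 2, 3, 4 and 5 mM without inhibitor or with inhibitor at 2 and 10 μM, at 37 °C. Absorbance read at 420 nm. Mode of inhibition came from Km/Vmax changes on Lineweaver–Burk double-reciprocal plots; Ki derived […].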

Rattus norvegicus [7] = assay: Decrease in post prandial glucose level in type 1 diabetic Sprague-Dawley rat model at 60 mg/kg, po administered once daily for 28 days; conditions: time 28.0 day
Rattus norvegicus [8] = assay: Antidiabetic activity against STZ-induced type 1 diabetic Sprague-Dawley rat model assessed as decrease in fasting blood glucose level at 60 mg/kg, po administered once daily for 28 days; assay type: functional, organism-based; conditions: time 28.0 day
Procedure, shortened: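 Male Sprague-Dawley rats (250–320 g, 8–10 weeks) were given STZ 70 mg/kg ip once in 0.1 mmol/L citrate buffer, pH 4.5. Rats with random glucose >125 mg/dl at 4 days were counted diabetic. Dosing was 60 mg/kg in 0.5% saline by gavage once daily for 4 weeks, n=6 per group. After a 6 h fast, tail blood glucose was read by glucometer. Data are mean ± SD; 2-way ANOVA.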

Saccharomyces cerevisiae [9] = assay: Binding affinity to Saccharomyces cerevisiae alpha-glucosidase assessed as protein with beta-sheet structure at 0.64 ug/ml by CD spectroscopic method (reference value: 68%); conditions: dose 0.64 µg/ml
Procedure, shortened: (§2)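 Compound was added at different concentrations to yeast α-glucosidase (30 U/ml). CD spectra were taken with 3 accumulations (negative bands at 209 and 222 nm). α-Helix and β-sheet content were estimated with secondary-structure estimation software.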

Saccharomyces cerevisiae [10] = assay: Binding affinity to Saccharomyces cerevisiae alpha-glucosidase assessed as protein with alpha-helical structure at 0.64 ug/ml by CD spectroscopic method (reference value: 5.3%); conditions: dose 0.64 µg/ml; procedure, shortened: as §2
[11] = Half life in human liver microsomes at 1 uM up to 60 mins in presence of NADPH by LC-MS/MS analysis; assay type: ADME, Microsome; procedure, shortened: as §1
[12] = Drug recovery in mouse plasma at 10 uM after 6 hrs by LC-MS/MS analysis; assay type: ADME, cell-free; conditions: read-out: Drug recovery
Procedure, shortened: (§3)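 Equilibrium dialysis: plasma with compound at 10 μM final on one side, 100 mM sodium phosphate pH 7.4 on the other. Equilibrated at 37 ± 1 °C for 6 h with shaking at 500 rpm. Both sides were sampled, proteins precipitated with organic solvent, and supernatants analysed by LC-MS/MS.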

Saccharomyces cerevisiae [13] = assay: Binding affinity to Saccharomyces cerevisiae alpha-glucosidase assessed as protein with alpha-helical structure at 0.32 ug/ml by CD spectroscopic method (reference value: 5.3%); conditions: dose 0.32 µg/ml; procedure, shortened: as §2
[14] = Half life in rat liver microsomes at 1 uM up to 60 mins in presence of NADPH by LC-MS/MS analysis; assay type: ADME, Microsome; procedure, shortened: as §1
[15] = Protein binding in human plasma assessed as bound fraction at 10 uM after 6 hrs by LC-MS/MS analysis; assay type: ADME, cell-free; conditions: read-out: PPB (converted); procedure, shortened: as §3
[16] = Protein binding in rat plasma assessed as bound fraction at 10 uM after 6 hrs by LC-MS/MS analysis; assay type: ADME, cell-free; conditions: read-out: PPB (converted); procedure, shortened: as §3
[17] = Intrinsic clearance in rat liver microsomes at 1 uM up to 60 mins in presence of NADPH by LC-MS/MS analysis; assay type: ADME, Microsome; conditions: 1 h; procedure, shortened: as §1
[18] = Permeability of compound at pH 7.4 after 4 hrs by GIT PAMPA method; assay type: ADME; conditions: read-out: permeability
Procedure, shortened: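 GIT PAMPA: compound in the donor plate at pH 7.4, with GIT-0 lipid coated on the acceptor membrane and sink buffer in the acceptor plate. Incubated 4 h; donor and acceptor aliquots were read by UV to give permeability.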

Saccharomyces cerevisiae [19] = assay: Binding affinity to Saccharomyces cerevisiae alpha-glucosidase assessed as protein with beta-sheet structure at 0.32 ug/ml by CD spectroscopic method (reference value: 68%); conditions: dose 0.32 µg/ml; procedure, shortened: as §2

logD at 1 h [2]: 2.4
Activity (Saccharomyces cerevisiae [3]): Active
metabolised at 1 h, 1 µM (Cytochrome P450): 96.3%
CLint [4]: 74.1 µL/min/mg
half-life at 1 µM [5]: 9 min
Ki [6]: 29.9 µM
Activity (Saccharomyces cerevisiae [9]): 58.9%
Activity (Saccharomyces cerevisiae [10]): 6.6%
half-life at 1 µM [11]: 13 min
remaining at 6 h, 10 µM [12]: 15%
Activity (Saccharomyces cerevisiae [13]): 5.2%
half-life at 1 µM [14]: 15 min
fraction unbound at 6 h, 10 µM [15]: 0.107
fraction unbound at 6 h, 10 µM [16]: 0.0156
CLint [17]: 54.4 µL/min/mg
Papp at 4 h [18]: 15 ×10⁻⁶ cm/s
Activity (Saccharomyces cerevisiae [19]): 63%
Structure (SMILES): CCOC(=O)c1ccc(-n2c(/C=C3\OC(=O)c4c3cc(C)[nH]c4=O)ccc2CO)cc1
Activity [1]: Non-Toxic
Activity (BRIN-BD11): Active
inhibition (Rattus norvegicus [7]): inactive
Activity (Rattus norvegicus [8]): Active
